Cytotoxicity data for 95 molecules are collected here from ChEMBL document CHEMBL4513216, “Probing the Open Global Health Chemical Diversity Library for Multistage-Active Starting Points for Next-Generation Antimalarials” (ACS Infect Dis, 2020).

The data set in a line: Toxicity liver stage against HepG2, at 10uM. In kind it is cell-based. Set-up: test concentration 10 uM, cell line HepG2-A16-CD81EGFP. The settings on record: human, HepG2-A16-CD81EGFP cells; read-out: INHIBITION
A digest of the protocol:
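Uninfected HepG2-A16-CD81EGFP cells, 3 × 10^3 per well, 1536-well, plated on prespotted compound at 10 μM final, parasite-free screening media added to match infected plates; puromycin 10 μM positive, DMSO 0.5% negative; run in parallel with 48 h PbLuc assay at 37 °C, 5% CO2; viability by CellTiter-Glo luminescence, normalized to controls.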
As to `COCCN1C(=O)CCC12CCN(c1ncc(F)cn1)CC2`, the cytotoxicity at 10 µM stood at 0.632%.

As to `CCN(CC)C(=O)Cn1c(=O)n(Cc2ccco2)c2ncccc21`, the cytotoxicity at 10 µM is -6.77%.

On to `O=C(c1cocn1)N1C[C@@H]2COC[C@]2(COc2cccnc2)C1`, for which the cytotoxicity at 10 µM is -107%.

Regarding `COCCn1/c(=N\C(=O)CN(C)S(C)(=O)=O)sc2cc(OC)ccc21`, the cytotoxicity at 10 µM is -7.93%.

For the molecule `O=C(c1ccccc1N1CCOCC1)N1CCCC(n2cccn2)C1` (stereo not given), the cytotoxicity at 10 µM was -7.32%.

Consider `CC(C)c1nnc(NC(=O)N(C)Cc2ccncc2)s1`, for which the cytotoxicity at 10 µM was 5.28%.

Turning to `Cc1nccc(-c2ccccc2)c1C(=O)N1CC[C@](C)(O)[C@H](C)C1`, the cytotoxicity at 10 µM stood at 3.41%.

As to `COc1cc(CCC(=O)N2CCC(c3cc4nccnc4[nH]3)CC2)on1`, the cytotoxicity at 10 µM is 3.67%.

Consider `COc1ccc(C)cc1CNC(=O)C1=NN(c2ccccc2)C(=O)CN1`, for which the cytotoxicity at 10 µM was 12.8%.

With `CO[C@H]1CN(C(=O)c2ccc3oc(C)cc3c2)C[C@@]12CCCO2`, the cytotoxicity at 10 µM is -6.14%.

For the molecule `Cc1ccc2oc(=O)n(CC(=O)N3CCC4(CC3)CN(C)C(=O)O4)c2c1`, the cytotoxicity at 10 µM was -13.8%.

Regarding `O=C1CCCN1CCC1CCN(C2CCC3(CCNCC3)CC2)CC1`, the cytotoxicity at 10 µM is 10.9%.

Regarding `O=C(O)c1cccc(CC2CCN(c3cnccn3)CC2)c1`, the cytotoxicity at 10 µM was -121%.

For `CCC(=O)N1CSCC1C(=O)N(C)CCc1ccccc1` (stereo not given), the cytotoxicity at 10 µM was 19.5%.

For the molecule `Cc1cc(C)n(CCNCc2cc(-c3ccc(F)cc3)c[nH]c2=O)n1`, the cytotoxicity at 10 µM was -5.24%.

On to `Cn1cc(CNCC2(O)CCCCC2)c(-c2cccnc2)n1`, for which the cytotoxicity at 10 µM amounted to 14.9%.

In the case of `Cc1c(C(=O)NC(C)CC(=O)c2cccs2)cnn1C` (stereo not given), the cytotoxicity at 10 µM is -8.71%.

For the molecule `CC(C)COc1cncc(N2CCCC(CC(N)=O)C2)n1` (stereo not given), the cytotoxicity at 10 µM is -1.67%.

As for `c1cncc(COC2COC3(CCN(c4cnccn4)CC3)C2)c1` (stereo not given), the cytotoxicity at 10 µM is 1.89%.

In the case of `Cc1nn(C)c(C)c1C1CCCN1Cc1nc(-c2ccco2)oc1C` (stereo not given), the cytotoxicity at 10 µM was -4.27%.

In the case of `Cc1cc(CN(C)C(=O)c2cccc(N3CCCS3(=O)=O)c2)no1`, the cytotoxicity at 10 µM is -10.2%.

For the molecule `COc1cc(OC)cc(N2CCC(NCc3ccsc3)C2=O)c1` (stereo not given), the cytotoxicity at 10 µM stood at 0.347%.

As to `CCn1cc(CN2CCCC2c2nc(C(C)C)no2)cc1C#N` (stereo not given), the cytotoxicity at 10 µM is 1.44%.

Consider `Cc1ccc(C(=O)N2CC[C@@H](N(C)C)[C@@H]2Cc2cnn(C)c2)cn1`, for which the cytotoxicity at 10 µM is -73.4%.

With `Cc1nc(CN2CC[C@H]3C[C@H](c4ccncn4)O[C@@H]3C2)cs1`, the cytotoxicity at 10 µM was -144%.

Regarding `O=C([C@@H]1COC[C@H]2CN(c3ccncn3)C[C@H]21)N1CCCC1`, the cytotoxicity at 10 µM was -133%.

In the case of `COc1ccc(CN2CCc3nc(C4CCCCN4C)ncc3C2)cc1` (stereo not given), the cytotoxicity at 10 µM is -1.08%.

Consider `CCOc1ncccc1NC(=O)NC1CCN(C(=O)C2CC2)CC1`, for which the cytotoxicity at 10 µM was -13.6%.

For `O=C(NCCc1c[nH]c2ccc(F)cc12)C1(n2cnnn2)CCCCC1`, the cytotoxicity at 10 µM is -1.34%.

Regarding `CNC(=O)CNC(=O)c1ccc(-c2scnc2C)nc1`, the cytotoxicity at 10 µM was -4.26%.

Take `COc1cc2c(cc1OC)S(=O)(=O)N(Cc1cc(C)on1)C2=O`: the cytotoxicity at 10 µM came out at 11.3%.

With `CC(O)CN1CCN(C(=O)c2cc(Cl)cc3cccnc23)CC1` (stereo not given), the cytotoxicity at 10 µM was -1.78%.

Turning to `Cc1ncsc1C(=O)NCCn1nc(C2CCNC2)c2cccnc21` (stereo not given), the cytotoxicity at 10 µM is -0.98%.

On to `COc1cccc(CC(C)NC(=O)NCCc2cccnc2)c1` (stereo not given), for which the cytotoxicity at 10 µM is -11%.

`CC(C)c1nnc(CN2CCCC(c3cc(C(N)=O)[nH]n3)C2)o1` (stereo not given): the cytotoxicity at 10 µM was -29.7%.

On to `CN(CCO)C(=O)Nc1ccn(-c2cccc(C(F)(F)F)c2)n1`, for which the cytotoxicity at 10 µM was 4.16%.

As to `Cc1ccccc1C(C)NC(=O)CSCC#N` (stereo not given), the cytotoxicity at 10 µM was -10.2%.

Consider `Cn1c(=O)n(C)c2nc(Cl)c(CC(=O)c3ccc(F)cc3)n2c1=O`, for which the cytotoxicity at 10 µM was determined as 6.28%.

In the case of `O=C(Cc1c[nH]c(=O)[nH]c1=O)N1CCCCC1CCc1ccccc1` (stereo not given), the cytotoxicity at 10 µM is -9.05%.

Consider `Cn1cc(CN2CC[C@@H]3[C@@H](CCC(=O)N3CC3CCNCC3)C2)cn1`, for which the cytotoxicity at 10 µM was 1.73%.

Turning to `O=C(c1cc(C2CC2)nc2onc(-c3ccccc3)c12)N1CC(O)C1`, the cytotoxicity at 10 µM is -50.5%.

On to `Cc1ccc(C2(O)CCN(C(=O)c3ccc(S(N)(=O)=O)cc3)CC2)nc1`, for which the cytotoxicity at 10 µM was -2.13%.

For the molecule `COCCc1noc(CN2CC(C)(c3ccccc3)CCC2=O)n1` (stereo not given), the cytotoxicity at 10 µM came out at 3.1%.

In the case of `Cc1nc(-c2ccnc(N3CCNCC3)n2)no1`, the cytotoxicity at 10 µM stood at 2.63%.

Regarding `Cc1ccc(-c2nc(CCNC(=O)NC3CCN(C)CC3)co2)cc1`, the cytotoxicity at 10 µM is -6.71%.

Turning to `c1csc(CN2CC3(CCN(Cc4ccsc4)C3)C2)n1`, the cytotoxicity at 10 µM was -2.65%.

Take `CC(C)CN1CCCC12CCN(c1nncs1)C2` (stereo not given): the cytotoxicity at 10 µM turned out to be 1.81%.

Consider `Cn1cnc2c1CCN(CC(O)c1ccc(S(C)(=O)=O)cc1)C2` (stereo not given), for which the cytotoxicity at 10 µM is -3.3%.

Turning to `CCc1nc(CNC2CCCc3c2cnn3CC)cs1` (stereo not given), the cytotoxicity at 10 µM was determined as 5.12%.

As to `CCN1CCN(C(=O)NCCOc2ccc3c(c2)OCO3)CC1`, the cytotoxicity at 10 µM is -4.59%.

Take `COCCN1C2(CCN(CC3CC3)C2)c2ccccc2S1(=O)=O` (stereo not given): the cytotoxicity at 10 µM is -130%.

With `Cc1cc(C(=O)NCC(F)(F)F)c2c(C3CCCN3)noc2n1` (stereo not given), the cytotoxicity at 10 µM turned out to be 6%.

Regarding `Cc1cc(N2CCC(c3nccn3Cc3cscn3)CC2)ccn1`, the cytotoxicity at 10 µM is -4.72%.

In the case of `Cc1oc(-c2nc(C#N)c(NC(C)(C)C)o2)cc1S(=O)(=O)N1CCCC1`, the cytotoxicity at 10 µM was -0.699%.

As for `Cc1nn(Cn2ccc(C(=O)N3CCCC(C)C3)n2)c(C)c1Cl` (stereo not given), the cytotoxicity at 10 µM is 2%.

For `N#Cc1c(Cl)nsc1NCC1(c2ccccc2)CCC1`, the cytotoxicity at 10 µM was 26.7%.

Regarding `Cc1c(C(=O)N2CCOCC2)nnn1-c1ccc2ncccc2c1`, the cytotoxicity at 10 µM is -4.87%.

In the case of `CC(C)COCC1CN(C(=O)c2cscn2)Cc2ncn(C)c21` (stereo not given), the cytotoxicity at 10 µM is -109%.

For `COc1ccc(CC2CN(C3CCSCC3)CCO2)cc1` (stereo not given), the cytotoxicity at 10 µM was 4.49%.

For the molecule `OCCNC1CSCCc2ccccc21` (stereo not given), the cytotoxicity at 10 µM is -1.44%.

`Cn1cc(C2CCCN2C(=O)CCCc2ccccn2)cn1` (stereo not given): the cytotoxicity at 10 µM is -0.222%.

Consider `N#Cc1ccc(CN(CC(N)=O)C2CCCC2)c(Br)c1`, for which the cytotoxicity at 10 µM is 30.1%.

Turning to `Cc1nc(C2CCN(C(=O)CO)CC2)cc(N2CCOCC2)n1`, the cytotoxicity at 10 µM was -12.2%.

Turning to `O=C(c1cccnc1)N1CCn2cc(CN3CCCC3)nc2C1`, the cytotoxicity at 10 µM was -74.8%.

Consider `CSCC(=O)N1CCCN(Cc2cscn2)CC1`, for which the cytotoxicity at 10 µM is -5.28%.

Regarding `COCC1CN(Cc2ccc(F)cc2)Cc2nnn(CC3CC3)c21` (stereo not given), the cytotoxicity at 10 µM was 3.4%.

As to `Cc1ccc2c(c1)C1(CCN(C(N)=O)CC1)CN2CC1CC1`, the cytotoxicity at 10 µM is -109%.

On to `CC(c1ccccc1)N(C)C(=O)Cn1cc(NC(=O)C(C)(C)C)cn1` (stereo not given), for which the cytotoxicity at 10 µM was found to be 4%.

As to `O=C(COc1ccc(Cl)cc1Cl)N1CCCSCC1CN1CCOCC1` (stereo not given), the cytotoxicity at 10 µM was found to be 4.09%.

With `Cc1ccccc1NC(=O)N1CC[C@@H]2CN(C)S(=O)(=O)[C@@H]2CC1`, the cytotoxicity at 10 µM was 4%.

Take `CCS(=O)(=O)N1C[C@@H]2C[C@H](C(=O)N(C)C)[C@H](C1)O2`: the cytotoxicity at 10 µM was 5.58%.

As for `COc1ccc(CC(=O)Nc2cccnc2N2CCCC2)cc1OC`, the cytotoxicity at 10 µM is -22.6%.

On to `CCOCCn1c(=O)[nH]c2cc(C(=O)N(C)Cc3nc(C)c[nH]3)ccc21`, for which the cytotoxicity at 10 µM amounted to 6.09%.

As for `Cn1nc(COc2cccnc2)c2c1CCN(Cc1ccco1)C2`, the cytotoxicity at 10 µM is -5.57%.

For the molecule `CN(C)CCC(Nc1nc(N)nc2c1CCNCC2)c1ccccc1` (stereo not given), the cytotoxicity at 10 µM was -4.32%.

On to `O=C(N1CCOCC1)N1CCc2ncnc(NC3CCC3)c2CC1`, for which the cytotoxicity at 10 µM was -1.92%.

On to `CNC(=O)N1CCC2(CC1)CN(C(C)C)Cc1cc(F)ccc12`, for which the cytotoxicity at 10 µM is -2.82%.

In the case of `CC1CN(C)c2ccccc2CN1C(=O)NCc1ccon1` (stereo not given), the cytotoxicity at 10 µM was determined as 7.36%.

For `NC(=O)C1=NC2=NS(=O)(=O)c3ccccc3N2N1Cc1ccccc1Cl`, the cytotoxicity at 10 µM was -10.9%.

Take `Cc1noc([C@H]2C[C@H]3OCC[C@H]3N(Cc3scnc3C)C2)n1`: the cytotoxicity at 10 µM is -73.4%.

As to `O=C(NCC1(CO)CC1)c1ccccc1F`, the cytotoxicity at 10 µM was 9.99%.

On to `COC(=O)CNC(=O)c1cccc(C(=O)N(C)c2ccccc2)c1`, for which the cytotoxicity at 10 µM was 6.93%.

As for `O=C(CC1CC1)N[C@@H]1CN(Cc2ccoc2)C[C@@H]2CCCO[C@@H]21`, the cytotoxicity at 10 µM is 7.83%.

`Fc1cnc(N2CCCC3(CCN(Cc4nccs4)C3)C2)nc1` (stereo not given): the cytotoxicity at 10 µM was -67.9%.

For the molecule `CN1CCN(C(=O)Cc2ccc(F)cc2)Cc2cccnc21`, the cytotoxicity at 10 µM came to 0.0773%.

Turning to `CCOC(=O)N1CCC(OC)c2ccccc2N(C)C(=O)C1` (stereo not given), the cytotoxicity at 10 µM came to 7.58%.

In the case of `CC(C)c1cc(NC(=O)Cn2ccc(=O)c3ccccc32)[nH]n1`, the cytotoxicity at 10 µM is -146%.

For the molecule `Cc1ccc(NC(=O)C2CSCN2C(=O)c2cnccn2)cc1C` (stereo not given), the cytotoxicity at 10 µM is -8.3%.

`COCCC(=O)N1CCC2(CCN(Cc3cccc(F)c3)C2)C1` (stereo not given): the cytotoxicity at 10 µM was -60.2%.

On to `O=C(NCc1nnc2n1CCCC2)N(Cc1ccccc1F)C1CC1`, for which the cytotoxicity at 10 µM was -9.29%.

Take `Cn1nnnc1SCC1COc2ccccc2O1` (stereo not given): the cytotoxicity at 10 µM was -1.94%.

Take `CS(=O)(=O)NCc1cc(=O)n2c(n1)CN(Cc1ccco1)CCC2`: the cytotoxicity at 10 µM was determined as 7.25%.

On to `COc1cc(N2C[C@H]3CCC[C@@H](CN(C)C4CC4)[C@H]3C2)ncn1`, for which the cytotoxicity at 10 µM is -73%.

Turning to `CCc1cc(CNC(=O)c2cc(NC(=O)C(C)C)ccc2Cl)[nH]n1`, the cytotoxicity at 10 µM is 9.36%.

For the molecule `Cc1ccc(CN2Cc3ccnn3CC(COCc3cccnc3)C2)o1` (stereo not given), the cytotoxicity at 10 µM is -143%.
